Values belong to the compound of their own block, whether it stands above or below them. The source made the active and inactive calls. The calls are words filed in the database; no cut-off is given here.
Assays:
[1] = Aqueous solubility of the compound in solution at pH 6.8; format: physicochemical
[2] = Aqueous solubility of the compound in solution at pH 6.8 in presence of 15 mM sodium taurocholate; format: physicochemical; conditions: aqueous solution with 15 mM sodium taurocholate
Rattus norvegicus [3] = assay: Inhibition of VAP-1 in Wistar rat plasma at 1 mg/kg, po using 14C-benzylamine as substrate preincubated for 20 mins followed by substrate addition measured after 1 hr by scintillation spectrometric analysis; format: functional
In short: (§1)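 Male Wistar rats (n = 4) dosed orally. Tail-vein blood was taken under ether anaesthesia before dosing and at 1 or 6 h after. Plasma was kept at -80 °C. 100 μL plasma was reacted with 14C-benzylamine at 37 °C for 2 h. Non-specific activity was measured with 1 mmol/L FR299676 and subtracted. 14C-Benzaldehyde was counted by liquid scintillation. Inhibition ratio = fall from the pre-dose activity, in %.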

CYP3A4 = CYP3A4 (Homo sapiens, UniProt P08684); assay: Inhibition of CYP3A4 in human liver microsomes assessed as residual activity at 5 uM using midazolam as substrate after 20 mins by LC-MS/MS analysis; format: ADME; conditions: probe midazolam, read-out: Activity
In short: (§2)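 Pooled human liver microsomes (0.1 mg/mL) in 100 mM Na-K phosphate pH 7.4 with 1 mM NADPH. Test compound at 5 μM was co-incubated with a probe cocktail including midazolam (1.5 μM) and S-mephenytoin (30 μM) at 37 °C for 20 min. The reaction was stopped with 80% acetonitrile. 1'-Hydroxymidazolam (CYP3A4) and 4'-hydroxymephenytoin (CYP2C19) were measured by LC-MS/MS. Residual activity = activity with compound / vehicle activity × 100.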

Rattus norvegicus [4] = assay: Inhibition of VAP-1 in Wistar rat plasma at 1 mg/kg, po using 14C-benzylamine as substrate preincubated for 20 mins followed by substrate addition measured after 6 hr by scintillation spectrometric analysis; format: functional; in short: as §1
[5] = target: T1, Amine oxidase [copper-containing] 3 (Rattus norvegicus, UniProt O08590); assay: Inhibition of rat VAP-1 expressed in CHO cells using 14C-benzylamine as substrate preincubated for 20 mins followed by substrate addition measured after 1 hr by scintillation spectrometric analysis; format: cell-based
T1 sequence (O08590 whole entry): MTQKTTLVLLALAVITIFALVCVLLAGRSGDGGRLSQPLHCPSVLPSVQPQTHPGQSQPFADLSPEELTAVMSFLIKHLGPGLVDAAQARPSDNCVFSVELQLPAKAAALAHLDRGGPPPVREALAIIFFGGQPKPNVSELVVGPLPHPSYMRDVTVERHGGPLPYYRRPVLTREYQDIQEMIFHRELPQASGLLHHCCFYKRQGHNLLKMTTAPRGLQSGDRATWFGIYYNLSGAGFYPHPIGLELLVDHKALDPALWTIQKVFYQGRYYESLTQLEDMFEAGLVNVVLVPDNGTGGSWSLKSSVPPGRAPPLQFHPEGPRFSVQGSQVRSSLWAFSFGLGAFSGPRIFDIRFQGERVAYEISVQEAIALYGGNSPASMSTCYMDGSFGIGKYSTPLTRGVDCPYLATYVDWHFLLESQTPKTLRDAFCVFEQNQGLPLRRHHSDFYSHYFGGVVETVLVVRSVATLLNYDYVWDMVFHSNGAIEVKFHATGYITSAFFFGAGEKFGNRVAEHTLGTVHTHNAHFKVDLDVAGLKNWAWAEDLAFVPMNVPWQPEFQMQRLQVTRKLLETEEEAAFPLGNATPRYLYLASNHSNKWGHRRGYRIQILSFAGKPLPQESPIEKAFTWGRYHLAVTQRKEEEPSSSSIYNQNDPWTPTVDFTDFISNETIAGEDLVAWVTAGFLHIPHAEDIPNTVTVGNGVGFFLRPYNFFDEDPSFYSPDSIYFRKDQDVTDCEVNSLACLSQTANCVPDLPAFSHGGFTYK

CYP2C19 = CYP2C19 (Homo sapiens, UniProt P33261); assay: Inhibition of CYP2C19 in human liver microsomes assessed as residual activity at 5 uM using S-mephenytoin as substrate after 20 mins by LC-MS/MS analysis; format: ADME; conditions: probe S-mephenytoin, read-out: Activity; in short: as §2
[6] = target: T2, Amine oxidase [copper-containing] 3 (Homo sapiens, UniProt Q16853); assay: Inhibition of human VAP-1 expressed in CHO cells using 14C-benzylamine as substrate preincubated for 20 mins followed by substrate addition measured after 1 hr by scintillation spectrometric analysis; format: cell-based
T2 sequence (Q16853 whole entry): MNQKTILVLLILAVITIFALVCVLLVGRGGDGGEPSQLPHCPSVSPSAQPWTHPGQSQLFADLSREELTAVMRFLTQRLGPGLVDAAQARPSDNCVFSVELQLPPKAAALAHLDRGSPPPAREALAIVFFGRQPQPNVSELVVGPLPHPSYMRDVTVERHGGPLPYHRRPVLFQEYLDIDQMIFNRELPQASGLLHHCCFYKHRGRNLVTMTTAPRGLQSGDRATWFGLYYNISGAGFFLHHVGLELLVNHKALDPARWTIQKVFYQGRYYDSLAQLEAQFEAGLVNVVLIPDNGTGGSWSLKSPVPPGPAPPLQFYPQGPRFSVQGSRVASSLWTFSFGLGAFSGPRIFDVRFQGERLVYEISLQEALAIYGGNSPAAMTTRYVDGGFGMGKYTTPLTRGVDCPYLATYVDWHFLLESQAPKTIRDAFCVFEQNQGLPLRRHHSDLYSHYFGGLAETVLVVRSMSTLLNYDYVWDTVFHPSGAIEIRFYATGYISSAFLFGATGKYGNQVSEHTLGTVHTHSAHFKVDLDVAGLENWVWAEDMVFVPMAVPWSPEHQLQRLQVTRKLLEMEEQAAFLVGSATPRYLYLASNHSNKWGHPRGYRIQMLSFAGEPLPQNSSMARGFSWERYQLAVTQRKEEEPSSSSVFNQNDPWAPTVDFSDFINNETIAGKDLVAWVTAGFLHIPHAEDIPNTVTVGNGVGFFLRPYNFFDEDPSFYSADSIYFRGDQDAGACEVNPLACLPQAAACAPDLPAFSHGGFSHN

[7] = Plasma concentration in Wistar rat at 1 mg/kg, po after 1 hr post dose by LC-MS/MS analysis; format: ADME, organism-based
In short: (§3)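 Male Wistar rats, fasted about 18 h, dosed at 1 mg/kg iv (solution in 5% DMSO in water) or orally, n = 3. Plasma was deproteinated with acetonitrile and the compound was quantified by LC-MS/MS. Parameters came from non-compartmental analysis.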

Rattus norvegicus [8] = assay: Inhibition of VAP-1 in Wistar rat plasma at 0.3 mg/kg, po using 14C-benzylamine as substrate preincubated for 20 mins followed by substrate addition measured after 6 hr by scintillation spectrometric analysis; format: functional; in short: as §1
[9] = AUC (0 to 24 hrs) in Wistar rat at 1 mg/kg, iv by LC-MS/MS analysis; format: ADME, organism-based; parameters: dose 1 mg/kg, time < 24 hr, route intravenous; conditions: in vivo; in short: as §3
[10] = Cmax in Wistar rat at 1 mg/kg, po by LC-MS/MS analysis; format: ADME, organism-based; parameters: dose 1 mg/kg, route oral; conditions: in vivo; in short: as §3
[11] = Volume of distribution at steady state in Wistar rat at 1 mg/kg, iv by LC-MS/MS analysis; format: ADME, organism-based; conditions: in vivo, read-out: Vdss; in short: as §3
[12] = AUC (0 to 24 hrs) in Wistar rat at 1 mg/kg, po by LC-MS/MS analysis; format: ADME, organism-based; parameters: dose 1 mg/kg, time < 24 hr, route oral; conditions: in vivo; in short: as §3
[13] = Half life in Wistar rat at 1 mg/kg, po by LC-MS/MS analysis; format: ADME, organism-based; conditions: in vivo; in short: as §3
Rattus norvegicus [14] = assay: Inhibition of VAP-1 in Wistar rat plasma at 0.3 mg/kg, po using 14C-benzylamine as substrate preincubated for 20 mins followed by substrate addition measured after 1 hr by scintillation spectrometric analysis; format: functional; in short: as §1
[15] = Half life in Wistar rat at 1 mg/kg, iv by LC-MS/MS analysis; format: ADME, organism-based; conditions: in vivo; in short: as §3
Rattus norvegicus [16] = assay: In vivo inhibition of VAP-1 in STZ-induced diabetic Sprague-Dawley rat plasma at 0.3 to 1 mg/kg, po for 4 weeks measured after 24 hrs after final dose using 14C-benzylamine as substrate by scintillation spectrometric analysis; format: functional, organism-based
In short: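 STZ-diabetic SD rats (65 mg/kg ip) dosed orally once daily for 4 weeks in 0.5% MC. Suborbital blood was taken under ether 24 h after the last dose. 50 μL plasma was reacted with 14C-benzylamine at 37 °C for 1 h, minus non-specific activity measured with 1 mmol/L FR299676. Liquid scintillation counting; mean ± SEM, Dunnett's test against STZ control.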

Rattus norvegicus [17] = assay: In vivo inhibition of VAP-1 in STZ-induced diabetic Sprague-Dawley rat assessed as reduction in proteinuria progression at 0.3 to 1 mg/kg, po for 4 weeks measured after 24 hrs by Bradford colorimetric assay; format: functional, organism-based
In short: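 Male SD rats (6 weeks old) given STZ 65 mg/kg ip in citrate-buffered saline pH 4.5; sham rats got buffer. Groups were set by plasma glucose and body weight at day 3. Dosing was oral in 0.5% MC, 5 mL/kg, once daily for 4 weeks. 24-h metabolic-cage urine was collected in week 4 and protein measured by Bradford assay; excretion = concentration × urine volume. Mean ± SEM; Dunnett's test against STZ control.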

[18] = Oral bioavailability in Wistar rat at 1 mg/kg by LC-MS/MS analysis; format: ADME, organism-based; conditions: in vivo; in short: as §3
[19] = Plasma concentration in Wistar rat at 1 mg/kg, po after 6 hrs post dose by LC-MS/MS analysis; format: ADME, organism-based; in short: as §3
[20] = Total clearance in Wistar rat at 1 mg/kg, iv by LC-MS/MS analysis; format: ADME, organism-based; conditions: in vivo; in short: as §3

CYP2C19, sequence (P33261 whole entry): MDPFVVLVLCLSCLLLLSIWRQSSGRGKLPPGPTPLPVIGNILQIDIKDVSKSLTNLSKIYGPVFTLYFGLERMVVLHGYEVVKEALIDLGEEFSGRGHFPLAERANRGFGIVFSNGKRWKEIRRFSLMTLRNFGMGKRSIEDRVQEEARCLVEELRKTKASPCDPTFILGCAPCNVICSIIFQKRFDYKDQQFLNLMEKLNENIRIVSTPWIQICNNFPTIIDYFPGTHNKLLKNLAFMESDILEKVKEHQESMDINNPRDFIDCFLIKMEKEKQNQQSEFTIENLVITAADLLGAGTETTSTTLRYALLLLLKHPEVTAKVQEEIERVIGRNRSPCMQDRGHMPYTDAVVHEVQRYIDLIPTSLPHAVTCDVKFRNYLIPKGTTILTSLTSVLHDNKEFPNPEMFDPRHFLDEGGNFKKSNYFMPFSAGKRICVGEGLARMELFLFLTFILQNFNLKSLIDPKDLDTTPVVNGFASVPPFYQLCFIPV
CYP3A4, sequence (P08684 whole entry): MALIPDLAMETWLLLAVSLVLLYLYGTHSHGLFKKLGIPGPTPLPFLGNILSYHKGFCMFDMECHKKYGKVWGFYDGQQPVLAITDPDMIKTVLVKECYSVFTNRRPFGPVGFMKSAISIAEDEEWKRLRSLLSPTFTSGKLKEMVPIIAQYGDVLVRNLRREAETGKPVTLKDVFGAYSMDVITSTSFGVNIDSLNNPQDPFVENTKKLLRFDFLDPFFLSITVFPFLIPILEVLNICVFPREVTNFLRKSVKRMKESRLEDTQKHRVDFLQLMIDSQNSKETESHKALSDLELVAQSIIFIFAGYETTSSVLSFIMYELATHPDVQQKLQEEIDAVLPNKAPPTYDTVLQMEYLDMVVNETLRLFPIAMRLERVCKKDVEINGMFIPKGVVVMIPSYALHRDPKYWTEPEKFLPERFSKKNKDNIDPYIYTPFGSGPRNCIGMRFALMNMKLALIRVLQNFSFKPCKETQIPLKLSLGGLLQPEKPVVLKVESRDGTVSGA

SMILES: CN(Cc1cccc(-c2cnc(N3CCN(c4ccc(C(=O)O)cc4Cl)CC3)nc2)c1)C(=O)CN.Cl.Cl
concentration at 1 h [7]: 111 ng/mL | inhibition in vivo at 0.3 mg/kg (Rattus norvegicus [8]): 62% | AUC(0-t) at 24 h [9]: 1920 ng·h/mL | solubility [1]: 2.3 µM | Cmax [10]: 113 ng/mL | Vd [11]: 0.386 L/kg | AUC(0-t) at 24 h [12]: 334 ng·h/mL | half-life [13]: 1.29 h | solubility [2]: 89.6 µM | inhibition in vivo at 0.3 mg/kg (Rattus norvegicus [14]): 64% | inhibition in vivo at 1 mg/kg (Rattus norvegicus [3]): 96% | activity at 20 min, 5 µM (CYP3A4): 98% | half-life [15]: 1.39 h | inhibition in vivo at 1 mg/kg (Rattus norvegicus [4]): 93% | inhibition (Rattus norvegicus [16]): Active | inhibition (Rattus norvegicus [17]): Active | activity at 20 min, 5 µM (CYP2C19): 109% | bioavailability [18]: 17.4% | concentration at 6 h [19]: 7.1 ng/mL | clearance [20]: 8.69 mL/min/kg

SMILES: CN(Cc1cccc(-c2ccc(N3CCOCC3)cc2)c1)C(=O)CN
activity at 20 min, 5 µM (CYP3A4): 57% | activity at 20 min, 5 µM (CYP2C19): 63%

SMILES: CN(Cc1cccc(-c2ccc(N3CCOCC3)cc2)n1)C(=O)CN
IC50 [5]: 160 nM | IC50 [6]: 2000 nM

SMILES: CN(Cc1cccc(-c2cnc(N3CCC(C(=O)O)CC3)nc2)c1)C(=O)CN
activity at 20 min, 5 µM (CYP3A4): 112% | activity at 20 min, 5 µM (CYP2C19): 104% | IC50 [6]: 1700 nM

More lines, in order of falling IC50 [6], values ahead:

IC50 [6]: 300 nM
SMILES: CN(Cc1cccc(-c2cnc(N3CCC[C@@H]3CO)nc2)c1)C(=O)CN

IC50 [6]: 250 nM
SMILES: CN(Cc1cccc(-c2cnc(N3CCCCC3)nc2)c1)C(=O)CN

IC50 [6]: 240 nM
SMILES: CN(Cc1cccc(-c2cnc(N3CCC[C@H]3CO)nc2)c1)C(=O)CN

activity at 20 min, 5 µM (CYP3A4): 108% | activity at 20 min, 5 µM (CYP2C19): 119% | IC50 [6]: 140 nM
SMILES: CN(Cc1cccc(-c2cnc(N3CCC(CCC(=O)O)CC3)nc2)c1)C(=O)CN

solubility [1]: < 1 µM | solubility [2]: < 1 µM | activity at 20 min, 5 µM (CYP3A4): 100% | IC50 [5]: 10 nM | activity at 20 min, 5 µM (CYP2C19): 106% | IC50 [6]: 24 nM
SMILES: CN(Cc1cccc(-c2cnc(N3CCN(c4ccc(C(=O)O)cc4)CC3)nc2)c1)C(=O)CN.Cl.Cl
inhibition in vivo at 1 mg/kg (Rattus norvegicus [3]): 68% | inhibition in vivo at 1 mg/kg (Rattus norvegicus [4]): 60%

From ChEMBL document CHEMBL4052665, “Synthesis and pharmacological evaluation of glycine amide derivatives as novel vascular adhesion protein-1 inhibitors without CYP3A4 and CYP2C19 inhibition” (Bioorg Med Chem, 2017)
